Experimental data gathered from unrelated publications.
Lines come from different studies, so protocols differ.
KCNH2: Voltage-gated inwardly rectifying potassium channel KCNH2 (KCNH2, Homo sapiens, UniProt Q12809)

| Compound | tested on | test | system | conditions | quantity | result |
| --- | --- | --- | --- | --- | --- | --- |
| COc1nc(-c2cccc(-c3ccccc3)c2C)ccc1CNCCNC(=O)CCCCCCCCCCC(=O)N1CCN(CCNC(=O)c2cc3c(=O)n4cccc(C)c4nc3n(CCc3cccs3)c2=N)CC1 |  |  | male Sprague-Dawley rat, plasma | oral, 40 mg/kg | MRT(0-inf) | 13.6 h |
| C[C@H]1Oc2cc(cnc2N)-c2c(nn(C)c2C#N)CN(C)C(=O)c2ccc(F)cc21 |  |  | male Sprague-Dawley rat, plasma | oral, 50 mg/kg, single dose | MRT(0-t) | 11.9 h |
| COc1cccc(OC)c1-c1cc(C(=O)NC2(C(=O)O)C3CC4CC(C3)CC2C4)nn1-c1ccc(C(=O)N(C)CCCN(C)CCCN(C)C(=O)CN2CCN(CC(=O)[O-])CCN(CC(=O)[O-])CCN(CC(=O)[O-])CC2)cc1C(C)C.[177Lu+3] (stereo not shown) | HT-29 |  | pancreas | 7 days, tumour-bearing | tracer uptake | 0.28 %ID/g |
| CC(=O)N1CCC(C(=O)N2CCN3C(=O)c4cc(-c5ccccc5)ccc4NC(=O)C3C2)CC1 (stereo not shown) | KCNH2 | ion current, inhibitor, patch clamp | HEK293 | 0.1 µM | inhibition | 2.6% |
| N[C@H]1C(O)O[C@H](CO)[C@@H](O)[C@@H]1O (stereo partly shown) | Caco-2 | cell growth or viability, CCK-8 |  | 10 mM | viability | 102% |
| COc1ccc2c(c1)CN(C(=O)CCN1CCC(Cc3ccccc3)CC1)CC[S@@+]2[O-] |  |  | male human, plasma | intravenous, 0.01 mg/kg, healthy volunteers | Tmax | 0 h |
| CN1C[C@H](COc2nccc3c(NCc4ccco4)cc(Cl)nc23)OC1=O | KCNH2 | ion current, inhibitor | HEK293 | 10 µM | inhibition | 21.4% |
| CCOC(=O)C1=C(CN2CCC[C@@H]2C(=O)Nc2ccc(B(O)O)cc2)NC(c2nccs2)=N[C@H]1c1ccc(F)cc1Br | KCNH2 | ion current, inhibitor, patch clamp | HEK293 | 3 µM, pH 7.4 | inhibition | 31.8% |
| O=C(COc1ccc(Cl)cc1)NC12CC(c3nnc([C@H]4C[C@@H](OC(F)(F)F)C4)o3)(C1)C2 |  |  | human, plasma | oral, 100 mg, single dose, fasted, healthy volunteers | Tmax | 24 h |
| CC(C)n1cc(C#N)c2cc(-n3cc(C(=O)O)cn3)ccc21 |  |  | human, plasma | oral, 300 mg, single dose, fasted, healthy volunteers | Tmax | 4.01 h |
